# Sampled rows, rich in hits. Any-hit rate of the full collection: about 1.3%.
# CHT PAM: allosteric activators of human choline transporter CHT. Q9GZV3. CHT-expressing cells, membrane potential dye, choline EC20; stronger effect = higher value; LV-AA mutant CHT in HEK293 cells. B-score at 10 µM. 310,000 compounds, 0.49% hits;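 active = initial fluorescence not abnormally high and integrated response B-score, plate-corrected, over 3 SD above library mean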
# proCasp7 act: counter-screen: procaspase-7 (human) activation; recombinant procaspase-7, Ac-DEVD-pNA absorbance 405 nm; D23A/D198A/D206A triple mutant, cannot self-cleave; scale: DMSO 0, 5 µM enzyme 100; activation, % at 8.5 µM; 330,000 compounds, 0.093% hits;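 active = percent activation above the screen-wide mean plus 3 SD, cut at about 25% in these data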
# Target sequence (P55210 whole entry D23A/D198A/D206A): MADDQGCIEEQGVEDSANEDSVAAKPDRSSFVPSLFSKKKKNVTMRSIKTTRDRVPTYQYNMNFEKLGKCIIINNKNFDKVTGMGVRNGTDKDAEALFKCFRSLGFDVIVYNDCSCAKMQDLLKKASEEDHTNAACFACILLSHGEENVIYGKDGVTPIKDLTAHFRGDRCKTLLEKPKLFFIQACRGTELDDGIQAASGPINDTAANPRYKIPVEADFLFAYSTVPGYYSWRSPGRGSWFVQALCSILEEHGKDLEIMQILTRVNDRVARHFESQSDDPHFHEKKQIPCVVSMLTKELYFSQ
#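 Assay system: Uncleavable procaspase-7 mutant enzyme | Input: 2 µM procaspase-7 mutant as dispensed | Timing: 1 h compound preincubation, 2 h substrate cleavage, 25 °C | Repeats: One well per compound | Control set: DMSO wells as 0%, DMSO with 5 µM added PC-7 as 100% | Technique: Epi-absorbance of released pNA at 405 nm, two timepoints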
# procasp3 activ: activators of human procaspase-3; 330,000 compounds, 0.11% hits; P42574; AID 463141; activation, % at 8.5 µM; recombinant procaspase-3 D3A, Ac-DEVD-pNA absorbance 405 nm;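 active = activation above the mean of all tested compounds plus 3 SD, cut at about 21% in these data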
# Target sequence (P42574 whole entry D9A/D28A/D175A): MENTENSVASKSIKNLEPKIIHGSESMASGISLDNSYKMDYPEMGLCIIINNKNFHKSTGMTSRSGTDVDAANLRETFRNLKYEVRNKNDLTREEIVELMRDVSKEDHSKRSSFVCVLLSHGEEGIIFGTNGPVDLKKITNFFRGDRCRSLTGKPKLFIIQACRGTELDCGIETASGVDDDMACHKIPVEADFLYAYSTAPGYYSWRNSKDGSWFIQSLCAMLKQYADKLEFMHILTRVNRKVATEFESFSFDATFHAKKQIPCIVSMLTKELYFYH
#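 System: Procaspase-3 D3A mutant. Medium: Zinc-free 300 mM NaCl, 50 mM HEPES, 0.01% Triton X-100. Schedule: 1 h preincubation plus 2 h reaction at 25 °C. Measured by: 405 nm absorbance of p-nitroaniline, reads at 0 and 120 min. Read-out: percent activation relative to control range.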
# CHT inh: inhibits the human high affinity choline transporter; B-score at 10 µM; 310,000 compounds, 0.86% hits; CHT-expressing cells, membrane potential dye, choline response; stronger effect = lower value; Q9GZV3;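 active = B-score over 3 SD under the library average, and starting fluorescence ratio not unusually high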;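 also: choline stimulus applied at its EC90 after an EC20 pre-addition; B-score computed on integrated fluorescence ratio after choline addition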
# CHT act confirm: confirmation of human choline transporter (CHT) activators; shares compounds with CHT PAM; CHT-expressing cells, membrane potential dye fluorescence (FDSS); % of choline EC20–EC90 response window; HEK293 expressing CHT LV-AA mutant; choline added at its EC20; activation, % at 10 µM; 2,500 compounds, 91% hits;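 active = primary screen active, with duplicate mean activation above negative control mean plus 3 SD, cut at about 11% in these data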
# HEK293 MP dye: counter-screen for CHT activators: effect in parental HEK293 cells; 2,500 compounds, 62% hits; shares compounds with CHT PAM; ratio readout change at 10 µM, hits read low; membrane potential dye fluorescence (FDSS); measured after EC20 choline addition;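 active = duplicate-averaged ratio beyond 3 SD from buffer wells, up or down, though filed actives are nearly all decreases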
# A number is an active result; - = inactive; . = not tested or not shown.
SMILES,CHT PAM,proCasp7 act,procasp3 activ,CHT inh,CHT act confirm,HEK293 MP dye
Cc1cc(OCC(=O)NCCCn2ccnc2)c2c(C)cc(=O)oc2c1,7.1,-,-,-,65,-56
COc1ccc(NS(=O)(=O)c2cccc(-c3nnc4n3CCCCC4)c2)cc1,-,-,-,-,18,-
COc1ccccc1CN1CCC(n2nccc2NC(=O)CCc2ccccc2)CC1,-,-,-,-,.,.
COc1ccc(CCN2CC(C(=O)NCc3nc(C)c(C)s3)CCC2=O)cc1 (stereo unspecified),-,-,-,-,.,.
CC(=O)Nc1ccc(NC(=O)C(C)OC(=O)c2cccc(S(=O)(=O)N3CCCC3)c2)cc1 (stereo unspecified),-,-,-,-,.,.
NC(=O)CN1CCN(CCN2C(=O)c3cccc4cccc(c34)C2=O)CC1,-,-,-,-,43,-33
COc1ccc(C2CC(c3c(O)cc(C)oc3=O)=NCCS2)c(OC)c1 (stereo unspecified),7.6,-,-,-,51,-
Cc1cc(C)n2nc3nc4c(cc3c2n1)CCCC4,7,-,-,-,41,-47
C[C@@H]1[C@H](O)C[C@@]23COC(=O)C2=CCCC3[C@@]1(C)CCC1COC(=O)C1 (stereo partly specified),-,-,-,-,.,.
COC(=O)c1ccc(Oc2ccc(S(=O)(=O)N3CCCCC3)cc2N)cc1,-,-,-,-,.,.
CCC(=O)N(Cc1ccco1)C1CC(=O)N(c2ccccc2)C1=O (stereo unspecified),-,-,-,-,.,.
CCCCC[n+]1cccc2c3ccccc3ccc21,7.5,-,-,-,47,-74
CC(C)CCNC(=O)NC(=O)COC(=O)CNC(=O)C1CCCCC1,-,-,-,-,.,.
CCOC(=O)c1nc(S(C)(=O)=O)ncc1N1CCOCC1,-,-,-,-,.,.
CC(=O)N1CCN(S(=O)(=O)c2cccc(C(=O)Nc3cc(C(F)(F)F)ccc3N3CCOCC3)c2)CC1,-,-,-,-,.,.
COc1cc(OC)cc(C(=O)NN2CCOCC2)c1,-,-,-,-,.,.
CNC(=O)/C(C#N)=C/c1c(N2CCN(C)CC2)nc2c(C)cccn2c1=O,-,-,-,-,58,-56
CC(C)(C)c1ccc(C(=O)N/N=C/c2ccccn2)cc1,-,-,-,-,.,.
O=[N+]([O-])c1cccc(NC(=S)N2CCN(c3ccccn3)CC2)c1,-,.,.,-,.,.
Cc1nc(C)c(C(=O)OCC(=O)NCc2ccccc2)s1,.,-,-,.,.,.
CSc1ccccc1C(=O)N(CC1CCCO1)c1c(N)n(Cc2ccccc2)c(=O)[nH]c1=O (stereo unspecified),-,-,-,-,.,.
CCN(CC)C(=O)c1[nH]cnc1C(=O)NCc1ccccc1,.,-,-,.,.,.
Cn1c(CCN2CCCCC2)nc2cc([N+](=O)[O-])ccc21,8.5,-,-,-,58,-62
O=C(NCc1cccnc1)c1cccn2c(=O)c3sccc3nc12,7.8,-,-,-,54,-53
Cc1ccc(NC(=O)CN(C)C(=O)c2cccc(S(=O)(=O)NCc3ccco3)c2)cc1,.,-,-,.,.,.
SMILES,CHT PAM,proCasp7 act,procasp3 activ,CHT inh,CHT act confirm,HEK293 MP dye
COc1ccc(C(=O)NC2CCCN(Cc3ccccc3F)C2)c(OC)c1OC (stereo unspecified),-,-,-,-,.,.
Cc1cc(=O)n2c3ccccc3n(CC(O)CN3CCCC3)c2c1C#N (stereo unspecified),6.9,-,-,-,52,-46
Cc1ccccc1C1c2[nH]c3ccccc3c2CCN1Cc1cccn1-c1ncccn1 (stereo unspecified),6.3,-,-,-,27,-
COc1ccc(C2=NN(C(=O)c3cccs3)C(O)(C(F)(F)F)C2)cc1 (stereo unspecified),-,-,-,-,.,.
CCn1cnc2cc(NCc3ccncc3)ccc21,-,-,-,-,49,-38
O=C(CCC(=O)N1CCN(c2ccccc2F)CC1)N1CCN(c2ccccc2)CC1,-,-,-,-,.,.
C[n+]1cn(Cc2cc(Cl)ccc2OC(F)F)c2ccccc21,7.3,-,-,-,54,-
Cc1cc(=O)oc2c(C)c(OCC(=O)NCCCn3ccnc3)ccc12,-,-,-,-,58,-52
CCN(CC)C(=O)C1CCN(Cc2cn(C)nc2-c2ccc(Oc3ccccc3)cc2)CC1,-,-,-,-,-,-
CCN1C(=NCc2cccc(Cl)c2)N[C@@H](c2cccc(F)c2)C(C(=O)OC)=C1C,-,-,-,-,-,-
Cc1ccccc1Nc1c(-c2cccnc2)nc2ccc(Br)cn12,-,-,-,-,.,.
CN1CCN(c2nc3ccccc3nc2C(C#N)C(=O)OC2CCCCC2)CC1 (stereo unspecified),8.6,-,-,-,44,-48
Cc1cc(O)c(C2=Nc3ccccc3SC(c3ccc(Cl)cc3)C2)c(=O)o1 (stereo unspecified),-,-,-,-,.,.
COc1cc(C)nc(N2CCCC(C(=O)Nc3cccc(Cl)c3Cl)C2)n1 (stereo unspecified),-,-,-,-,.,.
Cc1cc(C)cc(NC(=O)c2cc(C)nc3ccccc23)c1,-,-,-,-,.,.
COc1ccc2c(c1)c1ncn(CCN3CCCC3)c(=O)c1n2C,6.5,-,-,-,45,-24
O=C(CCN1C(=O)C2CCCCC2C1=O)Nc1ccc(Br)cc1F (stereo unspecified),-,-,-,-,.,.
O=C(O)c1ccccc1C(=O)NCc1cccnc1,-,-,-,-,.,.
COc1ccccc1S(=O)(=O)Nc1cccc(-c2nnc3n2CCCCC3)c1,-,-,-,-,.,.
Cc1cc(C)nc(/N=C(\N)Nc2cccc([N+](=O)[O-])c2)n1,-,-,-,-,28,-46
C=CCN(c1ccc(C(=O)NCCN2CCOCC2)cc1)S(C)(=O)=O,-,-,-,-,.,.
CCN1CCN(c2nc3c(C)cccn3c(=O)c2/C=C(\C#N)C(=O)NCCCOC)CC1,7.5,-,-,-,50,-60
COc1ccc(NC(=O)c2ccc(C)cc2)c[n+]1[O-],-,.,.,-,.,.
Cc1ccn2c(c1)nc(=O)c1cc(S(=O)(=O)N3CCCCC3)ccc12,-,-,-,-,32,-27
CCN(Cc1ccccc1)CC(O)COC(c1ccc(OC)cc1)c1ccc(OC)cc1 (stereo unspecified),-,-,-,-,15,-
Cn1c(=O)c2c(nc(SCCN3CCCCC3)n2Cc2ccccc2)n(C)c1=O,-,-,-,-,46,-59
COc1ccc2nc(N/C(N)=N/C(=S)Nc3c(C)cccc3C)nc(C)c2c1,7.1,-,-,-,50,-41
Cn1c(=O)c2c(nc(N3CCc4ccccc4C3)n2Cc2ccc(Br)cc2)n(C)c1=O,-,-,-,-,28,-26
CC[C@@H](C)[C@H](CN[C@H](CNC)C(C)C)NC[C@@H](C)c1ccc(CC(C)C)cc1,-,-,-,-,-,-
COc1ccc2c(c1)c1ncn(CCN3CCNCC3)c(=O)c1n2C,-,-,-,-,16,-20

# Assay outcomes deposited in PubChem by several laboratories.
